# Laboratory results from ChEMBL document CHEMBL1149772, “GdCl(3) catalysed Grieco condensation: a facile approach for the synthesis of novel pyrimidine and annulated pyrimidine fused indazole derivatives in single pot under mild conditions and their anti-microbial activity” (2008).
# Assays:
# Format in all cases: functional
# Bacillus subtilis = test: Antibacterial activity against Bacillus subtilis MTCC 441 by broth dilution method
# Outline: (§1)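 Test bacteria kept on nutrient agar slants and subcultured in Petri dishes before testing. Nutrient agar and nutrient broth media. Compounds dissolved in acetone. MIC determined by broth dilution.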
# Rhizopus arrhizus [1] = test: Antifungal activity against Rhizopus oryzae MTCC 262 at 150 ug/ml by agar cup diffusion method; conditions: read-out: IZ
# Outline: (§2)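 Agar cup diffusion on autoclaved potato dextrose agar (15 lb/inch², 20 min). A week-old culture was spread over the solidified agar, and 6 mm cups were bored. Compounds were in DMSO at 100–150; amphotericin-B reference at 50; DMSO control. Plates held at 28 °C for 48 h. Inhibition zone diameter read in mm.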
# Pseudomonas aeruginosa = test: Antibacterial activity against Pseudomonas aeruginosa MTCC 1688 by broth dilution method; outline: as §1
# Candida albicans [2] = test: Antifungal activity against Candida albicans MTCC 227 at 150 ug/ml by agar cup diffusion method; conditions: read-out: IZ; outline: as §2
# Candida albicans [3] = test: Antifungal activity against Candida albicans MTCC 227 at 100 ug/ml by agar cup diffusion method; conditions: read-out: IZ; outline: as §2
# Rhizopus arrhizus [4] = test: Antifungal activity against Rhizopus oryzae MTCC 262 at 100 ug/ml by agar cup diffusion method; conditions: read-out: IZ; outline: as §2
# Aspergillus niger [5] = test: Antifungal activity against Aspergillus niger MTCC 1344 at 100 ug/ml by agar cup diffusion method; conditions: read-out: IZ; outline: as §2
# Escherichia coli = test: Antibacterial activity against Escherichia coli MTCC 443 by broth dilution method; outline: as §1
# Aspergillus niger [6] = test: Antifungal activity against Aspergillus niger MTCC 1344 at 150 ug/ml by agar cup diffusion method; conditions: read-out: IZ; outline: as §2
# Staphylococcus aureus = test: Antibacterial activity against Staphylococcus aureus MTCC 96 by broth dilution method; outline: as §1
# Aspergillus niger [7] = test: Antifungal activity against Aspergillus niger MTCC 1344 at 50 ug/ml by agar cup diffusion method; conditions: MTCC 1344, read-out: IZ; outline: as §2
# Candida albicans [8] = test: Antifungal activity against Candida albicans MTCC 227 at 50 ug/ml by agar cup diffusion method; conditions: MTCC 227, read-out: IZ
# Saccharomyces cerevisiae = test: Antifungal activity against Saccharomyces cerevisiae MTCC 36 at 50 ug/ml by agar cup diffusion method; conditions: MTCC 36, read-out: IZ; outline: as §2
# Rhizopus arrhizus [9] = test: Antifungal activity against Rhizopus oryzae MTCC 262 at 50 ug/ml by agar cup diffusion method; conditions: MTCC 262, read-out: IZ; outline: as §2
Compound,MIC (Bacillus subtilis) [µg/mL],MIC (Pseudomonas aeruginosa) [µg/mL],MIC (Escherichia coli) [µg/mL],MIC (Staphylococcus aureus) [µg/mL],zone of inhibition at 150 µg/mL (Rhizopus arrhizus [1]) [mm],zone of inhibition at 150 µg/mL (Candida albicans [2]) [mm],zone of inhibition at 100 µg/mL (Candida albicans [3]) [mm],zone of inhibition at 100 µg/mL (Rhizopus arrhizus [4]) [mm],zone of inhibition at 100 µg/mL (Aspergillus niger [5]) [mm],zone of inhibition at 150 µg/mL (Aspergillus niger [6]) [mm],zone of inhibition at 50 µg/mL (Aspergillus niger [7]) [mm],zone of inhibition at 50 µg/mL (Candida albicans [8]) [mm],zone of inhibition at 50 µg/mL (Saccharomyces cerevisiae) [mm],zone of inhibition at 50 µg/mL (Rhizopus arrhizus [9]) [mm]
N#Cc1c(-c2ccccc2)cc(C(F)(F)F)c2c3n(nc12)[C@H]1C=CCC[C@H]1CN3,150,75,37.5,75,12,8,7,8,10,12,,,,
CC1(c2ccccc2)CCNc2c3c(C(F)(F)F)cc(-c4ccccc4)c(C#N)c3nn21 (configuration not stated),75,75,37.5,75,12,9,8,,,,,,,
N#Cc1c(C(F)(F)F)cc(-c2ccccc2)c2c3n(nc12)C(c1ccccc1)CCN3 (configuration not stated),,,,,10,,,8,,,,,,
C[C@@H]1[C@H](O)[C@@H](C)/C=C/C=C/C=C/C=C/C=C/C=C/C=C/[C@H](O[C@@H]2O[C@H](C)[C@@H](O)[C@H](N)[C@@H]2O)C[C@@H]2O[C@](O)(C[C@@H](O)C[C@@H](O)[C@H](O)CC[C@@H](O)C[C@@H](O)CC(=O)O[C@H]1C)C[C@H](O)[C@H]2C(=O)O [AMPHOTERICIN B],,,,,,,,,,,23.5,22,23,26
C=CC1(C)CCNc2c3c(C(F)(F)F)cc(-c4ccccc4)c(C#N)c3nn21 (configuration not stated),150,150,150,75,,8,7,,7,8,,,,

# Continued, in another order:
MIC (Bacillus subtilis) [µg/mL],MIC (Pseudomonas aeruginosa) [µg/mL],MIC (Escherichia coli) [µg/mL],MIC (Staphylococcus aureus) [µg/mL],Compound,zone of inhibition at 150 µg/mL (Rhizopus arrhizus [1]) [mm],zone of inhibition at 150 µg/mL (Candida albicans [2]) [mm],zone of inhibition at 100 µg/mL (Candida albicans [3]) [mm],zone of inhibition at 100 µg/mL (Rhizopus arrhizus [4]) [mm],zone of inhibition at 100 µg/mL (Aspergillus niger [5]) [mm],zone of inhibition at 150 µg/mL (Aspergillus niger [6]) [mm],zone of inhibition at 50 µg/mL (Aspergillus niger [7]) [mm],zone of inhibition at 50 µg/mL (Candida albicans [8]) [mm],zone of inhibition at 50 µg/mL (Saccharomyces cerevisiae) [mm],zone of inhibition at 50 µg/mL (Rhizopus arrhizus [9]) [mm]
75,150,75,150,N#Cc1c(-c2ccccc2)cc(C(F)(F)F)c2c3n(nc12)[C@H]1c2ccccc2C[C@H]1CN3,9,,,7,,9,,,,
75,75,150,150,C=CC1(C)CCNc2c3c(-c4ccccc4)cc(C(F)(F)F)c(C#N)c3nn21 (configuration not stated),,,,,,,,,,
150,75,37.5,37.5,N#Cc1c(-c2ccccc2)cc(C(F)(F)F)c2c3n(nc12)[C@H]1C=CC[C@H]1CN3,,9,,,,10,,,,
50,50,25,50,N#Cc1c(-c2ccccc2)cc(C(F)(F)F)c2c3n(nc12)C(c1ccccc1)CCN3 (configuration not stated),,,,,,,,,,
75,75,37.5,37.5,N#Cc1c(-c2ccccc2)cc(C(F)(F)F)c2c3n(nc12)[C@@]1(c2ccccc2)CCCC[C@H]1CN3,9,11,9,,,10,,,,
150,150,75,75,N#Cc1c(-c2ccccc2)cc(C(F)(F)F)c2c3n(nc12)[C@H]1OCCC[C@H]1CN3,,,,9,,,,,,
150,150,75,150,N#Cc1c(C(F)(F)F)cc(-c2ccccc2)c2c3n(nc12)[C@H]1OCCC[C@H]1CN3,9,10,8,,,,,,,
